Screening data: PubChem, several laboratories
GRIN3A LBD mod = NR3A (human) ligand-binding domain modulation; AID 1259313; Tm shift relative to glycine control, % at 25 µM; actives 2.5% (n = 340,000); NR3A LBD differential scanning fluorimetry, Tm shift; 0% = protein alone, 100% = glycine-bound protein;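 active = melting temperature shift of at least 10% of the positive control shift, at one fixed dose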
PREPL inh = inhibits the human prolyl oligopeptidase-like enzyme; actives 0.68% (n = 320,000); inhibition, % at 5.96 µM; AID 2751; Q4J6C6; recombinant PREPL, fluorescence polarization activity-based probe; in the data active = inhibition above about 43%;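 note: 0% = enzyme with DMSO and 100% = wells lacking enzyme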
Target sequence (Q4J6C6 whole entry, looked up): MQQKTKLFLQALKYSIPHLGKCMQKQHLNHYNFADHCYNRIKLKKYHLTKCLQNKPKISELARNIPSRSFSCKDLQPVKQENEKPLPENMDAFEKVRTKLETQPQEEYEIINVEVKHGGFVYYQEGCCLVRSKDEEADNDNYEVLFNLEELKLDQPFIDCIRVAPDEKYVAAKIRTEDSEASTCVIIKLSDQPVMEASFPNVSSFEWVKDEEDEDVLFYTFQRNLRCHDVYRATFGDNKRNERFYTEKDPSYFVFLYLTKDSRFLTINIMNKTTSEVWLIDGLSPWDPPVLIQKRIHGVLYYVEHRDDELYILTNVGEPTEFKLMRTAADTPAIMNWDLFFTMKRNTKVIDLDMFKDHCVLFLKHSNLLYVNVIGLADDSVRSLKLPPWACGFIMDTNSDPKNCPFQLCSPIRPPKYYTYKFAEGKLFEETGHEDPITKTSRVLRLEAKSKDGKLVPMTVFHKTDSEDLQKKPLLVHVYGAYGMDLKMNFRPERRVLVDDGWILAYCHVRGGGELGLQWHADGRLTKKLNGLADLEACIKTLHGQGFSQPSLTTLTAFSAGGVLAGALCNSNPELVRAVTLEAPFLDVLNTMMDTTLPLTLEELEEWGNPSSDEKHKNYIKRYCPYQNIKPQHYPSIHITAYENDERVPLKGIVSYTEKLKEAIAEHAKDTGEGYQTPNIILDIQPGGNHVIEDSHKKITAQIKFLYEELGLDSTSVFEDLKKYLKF
CHOP inhibitor = blocks CHOP induction under ER stress. CHO-K1 CHOP-promoter luciferase, tunicamycin-induced, 15-18 h. inhibition, % at 10 µM. actives 3.8% (n = 220,000). AID 2732;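 active = compounds that reduced the stress-induced luciferase reporter signal by more than about 70% of percent inhibition, limit read from the data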;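 note: 0% = tunicamycin plus vehicle and 100% = wells without tunicamycin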
T cruzi inh = T. cruzi replication inhibition. actives 1.4% (n = 300,000). T. cruzi beta-gal in NIH3T3, luminescence, 90 h. inhibition, % (concentration not given with the values);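 active = mean inhibition across valid replicates above about 55%, limit read from the data; inconclusive = mean below that limit but half or more replicates reach it; inactive = mean below it, under half of replicates reach it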;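 note: signal also drops with host cell toxicity which is not excluded here; 0% = plate median of DMSO wells and 100% = zero luminescence signal; higher percent means less beta-gal luminescence so fewer parasites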
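Test system: β-gal T. cruzi (Tulahuen C4) inside NIH/3T3 cells / Quantity: 5,000 cells/well / Measured by: luminescence from GalScreen with 0.05% NP40, read after 60 min / Medium: DMEM plus 2% FBS / Measure: parasite load inhibition, % / Reagent: Tulahuen C4 trypomastigotes, 5000/well / Schedule: co-culture of at least 90 h after 3 h attachment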
Beta cell apopt = blocks beta cell apoptosis. INS-1E cytokine-induced death, ATP luminescence, 48 h; percent of positive-control rescue, neutral wells zero. protection from apoptosis, % (concentration not given with the values). actives 0.8% (n = 300,000). AID 435005;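 active = Every replicate reaches about 75%, or at least half do and their mean reaches it too, limit read from the data; inconclusive = At least half of replicates reach the limit but their mean does not; inactive = Under half of replicates reach the limit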;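 note: 0% = cytokine-treated negative control wells and 100% = positive control rescue; higher means more ATP so stronger rescue from cytokine killing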
CSC inhib = blocks cancer stem cells; actives 1.1% (n = 300,000); inhibition, % at 7.5 µM; cancer stem cell-like cells viability, luminescence; in the data active = inhibition above about 75%; inconclusive = no clear call, values can overlap the other calls; tested in HMLE shEcad cells
* hit, by the source's call; ? = inconclusive; nt = not tested or not shown. Shown are actives, neighbours in structure and some others; about 6.7% of the full set was active somewhere.

SMILES | GRIN3A LBD mod | PREPL inh | CHOP inhibitor | T cruzi inh | Beta cell apopt | CSC inhib
Clc1cccc(NCc2nnc(SCc3ccccc3)o2)c1 | -16 | -11 | 71* | -11 | -13 | nt
Cc1ccc(/C=N\NC(=O)c2ccc(Cn3cc(Br)c([N+](=O)[O-])n3)o2)o1 | -4 | 3 | -25 | 74* | -4 | 7
CN(C)c1ccc(N=Nc2cccc3ccoc23)cc1 | 22* | 6 | 7 | 9 | 3 | 24
CCN(Cc1ccc(O)cc1)CC1CCCN(CCc2cccc(F)c2)C1 (configuration not stated) | 0 | -13 | nt | 61* | -4 | -1
CCCn1c(C(O)c2cccc(OC)c2)nc2ccccc21 (configuration not stated) | -1 | nt | nt | 3 | nt | nt
Fc1ccc(-c2csc(Nc3ccccn3)n2)cc1 | -3 | 21 | nt | 29 | 4 | 13
Cc1c2cc(O)c(=O)cc-2oc2cc(O)c(O)cc12 | 5 | 60* | 23 | -1 | 29 | 66
Oc1oc(-c2cccc3ccccc23)nc1C=NCc1ccccc1 | nt | nt | 0 | nt | nt | nt
COc1ccc(NC(=O)c2cccc(Oc3ccc([N+](=O)[O-])cc3Cl)c2)cc1 | -28 | 12 | 21 | 2 | -1 | 48
COc1ccccc1NS(=O)(=O)c1ccc(C)c(C(=O)NCC2(N(C)C)CCCCC2)c1 | 0 | -10 | nt | nt | -5 | -7
CCC(C)c1ccc(NC(=O)c2c([N+](=O)[O-])cnn2CC)cc1 (configuration not stated) | -2 | nt | nt | 23 | 5 | -1
COc1ccc(S(=O)(=O)Oc2ccccc2C(=S)N2CCOCC2)cc1 | nt | 9 | nt | 2 | nt | 0
CCOC(=O)C1CCCN(C(=O)c2cc(S(=O)(=O)N(C)C)ccc2N2CCCC2)C1 (configuration not stated) | 11* | 16 | nt | 6 | 4 | -11
COc1ccc(C2CC(c3ccc4ccccc4c3)=NN2C(=O)CSc2ncccn2)cc1 (configuration not stated) | 19* | 30 | 9 | 33 | 34 | 14
COc1ccc(C(CNC(=O)c2oc3cc(Br)ccc3c2C)N2CCCCC2)cc1 (configuration not stated) | 4 | -17 | nt | 5 | 3 | -6
O=C(CSc1nnnn1-c1ccc(F)cc1)Nc1nc2ccccc2s1 | -7 | -9 | 70* | 4 | -8 | 3
CNC(=O)c1c(NC(=O)c2ccc(S(=O)(=O)N3CCCc4ccccc43)cc2)sc2c1CCN(C)C2 | -4 | -13 | -11 | 50 | 1 | 76*
O=C(c1ccc(Cl)cc1[N+](=O)[O-])N(Cc1ccccc1)Cc1ccccc1 | nt | 14 | 73* | 27 | 3 | 20
CCOC(=O)c1ccc(N2C(=O)c3n[nH]c(-c4ccco4)c3C2c2cccc([N+](=O)[O-])c2)cc1 (configuration not stated) | 24* | 14 | 71* | 43 | 3 | -4
CN(C)c1ccc(C2SCCN2C(=O)c2ccc([N+](=O)[O-])cc2)cc1 (configuration not stated) | -2 | 2 | 16 | 58* | -6 | -13
Cc1ccc(NC(=O)COc2ccc(N(C)C(=O)C(C)(C)C)cc2)cc1S(=O)(=O)N1CCCCC1 | -2 | 14 | nt | nt | 115* | 3
N#CC(c1ccccc1)c1ccc2c(C(F)(F)F)cc(C(F)(F)F)nc2n1 (configuration not stated) | -7 | 16 | 70 | 12 | 93* | -6
CCOC(=O)CSc1nc2ccc(NC(C)=O)cc2s1 | -2 | 9 | 90* | -8 | -6 | -8
COc1ccc(-c2nc(-c3ccc(NC(=O)c4ccncc4)cc3)no2)cc1OC | 12* | 8 | 72* | 49 | nt | 30
O=C(Nc1ccc2nc3n(c(=O)c2c1)CCCCC3)c1cc([N+](=O)[O-])ccc1F | 0 | 19 | nt | -45 | 16 | ?
SMILES | GRIN3A LBD mod | PREPL inh | CHOP inhibitor | T cruzi inh | Beta cell apopt | CSC inhib
CC(NC(=O)c1ccnn1C)C1CCCO1 (configuration not stated) | 2 | -2 | 9 | -14 | 0 | -22
c1ccc(N2CCN(c3nc(-c4cccs4)nc4ccccc34)CC2)cc1 | -1 | 17 | 57 | 29 | 2 | 21
CCOC(=O)c1ccc(NC(=O)NCCc2cnc[nH]2)cc1 | -3 | -2 | nt | -12 | nt | -5
CC(=O)OCC1=C(C(=O)O)N2C(=O)C(NC(=O)c3ccc(COc4cccc(Cl)c4Cl)o3)C2SC1 (configuration not stated) | -1 | -6 | -20 | ? | 3 | 64
COc1ccc(-c2cc(C(=O)N/N=C(\C)c3cccnc3)c3ccccc3n2)c(OC)c1 | -3 | 15 | nt | 16 | 5 | 1
COc1cc(NC(=S)NCCC(c2ccccc2)c2ccccc2)cc(OC)c1 | -3 | -6 | 46 | 62* | -1 | nt
O=C(OCC(=O)N1CCc2ccccc21)c1ccncc1 | 1 | 0 | nt | nt | -2 | -13
COc1ccc(OC)c2c1C(=O)c1ccccc1C2=O | -2 | 14 | 17 | 3 | -7 | -25
CCC(C)NCCOCCOc1ccc(Cl)c(C)c1C (configuration not stated) | 0 | 31 | -4 | 59* | 6 | 5
CCCOC(=O)c1ccc(Oc2cn[nH]c2-c2ccc(O)cc2O)cc1 | 34* | 6 | 42 | -11 | -3 | 17
C=CCc1cccc(/C=N/NC(=O)C(C)Nc2cccc(C)c2)c1O (configuration not stated) | -13 | -5 | 91* | 81* | 22 | 52
Cc1ccc(NC(=O)OC(C)N2CCCCC2)cc1NC(=O)OC(C)N1CCCCC1 (configuration not stated) | 0 | nt | nt | nt | nt | nt
C=CCN(CC=C)S(=O)(=O)c1ccc(NC(=S)NC(=O)C2CC2)cc1 | -13 | -5 | nt | 7 | 3 | 4
C=CCC(O)(CC=C)CNC(=O)c1ccc(OC)c(OC2CCN(C(C)=O)CC2)c1 | 1 | nt | nt | -24 | nt | nt
O=c1c(Cc2ccc(F)cc2)c(O)ccn1Cc1ccc(Cl)cc1Cl | -16 | 1 | 83* | -10 | 3 | 6
Brc1ccc(C2=CSC3=NCCN23)cc1 | 3 | 7 | -8 | 5 | -3 | -1
CN(C)c1ccc(/C=C(\Cl)c2nc3ccccc3s2)cc1 | -2 | 10 | 55 | nt | 4 | 92*
Cc1cn(C2CCCO2)c(=O)nc1N (configuration not stated) | -3 | nt | nt | nt | nt | nt
COc1ccc(OC)c(N/C(C)=C/C(=O)c2ccncc2)c1 | 1 | 25 | nt | -5 | -1 | 5
CCOC(=O)N1CCN(C(=O)CSc2ccc(-c3cccc(OC)c3)nn2)CC1 | 0 | 1 | 77* | nt | 0 | -4
CC1CCCN(C2(O)C(=O)Nc3ccc([N+](=O)[O-])cc32)C1 (configuration not stated) | 1 | 4 | nt | -8 | -10 | -2
O=C(NCc1ccccn1)c1cc(-c2ccccc2)nc2ccccc12 | -2 | -9 | 11 | -2 | 1 | 13
Cc1ccc(-c2cc(C(F)F)n3ncc(C(=O)N4CCCc5ccccc54)c3n2)cc1 | 1 | 2 | 23 | 10 | 7 | -18
Cc1cc2oc(=O)c(CC(=O)NCCCN(C)C)c(C)c2c2occ(C(C)(C)C)c12 | -3 | 23 | nt | 59* | 8 | 91*
Cc1cc(/C=C2\SC(=O)N(CC(=O)Nc3ccccc3F)C2=O)c(C)n1C | -3 | 6 | 85* | -1 | -3 | 0
CC1(C)Cc2c(sc3nc(SCC(=O)NCc4ccco4)n(-c4ccccc4)c(=O)c23)CS1 | 2 | -2 | 29 | 36 | 3 | 15
